From ChEMBL document CHEMBL4706770, “SD-91 as A Potent and Selective STAT3 Degrader Capable of Achieving Complete and Long-Lasting Tumor Regression” (ACS Med Chem Lett, 2021)
Calls of active or inactive are those of the source. The rule behind the calls is not given here.

Columns and labels:
[1] = Drug uptake in SCID mouse xenografted with human MOLM16 cells assessed as drug level in plasma at 50 mg/kg, iv measured after 24 hrs by LC-MS/MS; type: ADME, organism-based
In short: (§1)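 SCID mice bearing MOLM-16 xenografts given a single iv dose of 50 mg/kg. Concentrations of parent and hydrolysis product measured in plasma (ng/mL) and tumor tissue (ng/g) at 1, 6 and 24 h.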

[2] = Drug uptake in SCID mouse xenografted with human MOLM16 cells assessed as drug level in plasma at 50 mg/kg, iv measured after 1 hrs by LC-MS/MS; type: ADME, organism-based; in short: as §1
[3] = Drug uptake in SCID mouse xenografted with human MOLM16 cells assessed as drug level in plasma at 50 mg/kg, iv measured after 6 hrs by LC-MS/MS; type: ADME, organism-based; in short: as §1
[4] = target: T1, Signal transducer and activator of transcription 3 (Homo sapiens, UniProt P40763); assay: Binding affinity to human recombinant STAT3 assessed as dissociation constant incubated for 15 mins by biolayer interferometry
In short: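 Biolayer interferometry with recombinant human STAT1, STAT2, STAT3, STAT4, STAT5A, STAT5B or STAT6 proteins containing their SH2 domain. Compound run in 2× serial dilutions from 200 nM. Kd taken from steady-state fitting of equilibrium responses against concentration using a 1:1 binding model.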

[5] = Drug uptake in SCID mouse xenografted with human MOLM16 cells assessed as drug level in tumor tissue at 50 mg/kg, iv measured after 6 hrs by LC-MS/MS; type: ADME, organism-based; conditions: read-out: Drug uptake; in short: as §1
[6] = target: T2, Signal transducer and activator of transcription 1-alpha/beta (Homo sapiens) (UniProt P42224); assay: Induction of STAT1 degradation in human SU-DHL-1 cells at 0.25 to 100 uM incubated for 14 hrs by Western blot analysis; type: cell-based; conditions: dose 0.25-100 µM
T2 sequence (whole entry): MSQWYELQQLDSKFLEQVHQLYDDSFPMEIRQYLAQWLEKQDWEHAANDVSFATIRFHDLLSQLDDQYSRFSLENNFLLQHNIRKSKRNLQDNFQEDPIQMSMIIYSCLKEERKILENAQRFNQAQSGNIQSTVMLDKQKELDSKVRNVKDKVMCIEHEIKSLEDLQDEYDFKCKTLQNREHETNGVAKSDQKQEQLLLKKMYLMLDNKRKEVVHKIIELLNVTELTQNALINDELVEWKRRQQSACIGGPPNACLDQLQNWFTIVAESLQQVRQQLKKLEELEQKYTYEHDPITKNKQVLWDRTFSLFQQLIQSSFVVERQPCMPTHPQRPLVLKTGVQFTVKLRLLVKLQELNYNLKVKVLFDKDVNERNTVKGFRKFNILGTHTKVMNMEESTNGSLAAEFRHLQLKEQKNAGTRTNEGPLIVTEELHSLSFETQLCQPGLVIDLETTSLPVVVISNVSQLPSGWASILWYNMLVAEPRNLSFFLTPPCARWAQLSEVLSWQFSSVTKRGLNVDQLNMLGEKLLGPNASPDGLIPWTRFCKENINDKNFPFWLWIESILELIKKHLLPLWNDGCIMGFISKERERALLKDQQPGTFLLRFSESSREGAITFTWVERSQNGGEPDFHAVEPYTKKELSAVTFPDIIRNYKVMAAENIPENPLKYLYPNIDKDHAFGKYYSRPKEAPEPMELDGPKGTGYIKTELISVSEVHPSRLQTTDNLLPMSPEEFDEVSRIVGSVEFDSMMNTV
In short: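 SU-DHL-1 or SUP-M2 cells treated over 25 nM to 100 μM. STAT family proteins assessed by Western blot.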

[7] = Drug uptake in SCID mouse xenografted with human MOLM16 cells assessed as drug level in tumor tissue at 50 mg/kg, iv measured after 1 hrs by LC-MS/MS; type: ADME, organism-based; conditions: read-out: Drug uptake; in short: as §1
[8] = Drug metabolism in complete cell culture medium assessed as 5-amino-4-(4-(8-((5S,8S,10aR)-8-((S)-5-amino-1-(benzhydrylamino)-1,5-dioxopentan-2-ylcarbamoyl)-6-oxo-5-(5-(phosphonocarbonyl)-1H-indole-2-carboxamido)octahydropyrrolo[1,2-a][1,5]diazocin-3(4H)-yl)-8-oxooct-1-ynyl)-1-oxoisoindolin-2-yl)-5-oxopentanoic acid after 96 hrs by LC/MS/MS analysis
In short: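 Parent compound incubated in the cell culture medium used for the cellular assays, with or without cells, at 37 °C. Percentages of the hydrolysis product and the glutarimide ring-opened product measured at time points up to 96 h.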

[9] = Drug uptake in SCID mouse xenografted with human MOLM16 cells assessed as drug level in tumor tissue at 50 mg/kg, iv measured after 24 hrs by LC-MS/MS; type: ADME, organism-based; conditions: read-out: Drug uptake; in short: as §1
[10] = target: T1, Signal transducer and activator of transcription 3; assay: Binding affinity to recombinant STAT3 (unknown origin) assessed as inhibition constant incubated for 1 hr by fluorescence polarization assay
In short: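 Competitive fluorescence-polarization binding assay with recombinant human STAT3 protein. Ki derived from competitive binding curves.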

[11] = Drug uptake in SCID mouse xenografted with human MOLM16 cells assessed as (2-(((5S,8S,10aR)-8-(((S)-5-amino-1-(benzhydrylamino)-1,5-dioxopentan-2-yl)carbamoyl)-3-(8-(2-(2,6-dioxopiperidin-3-yl)-1-oxoisoindolin-4-yl)oct-7-yno yl)-6-oxodecahydropyrrolo[1,2-a][1,5]diazocin-5-yl)carbamoyl)-1H-indole-5-carbonyl)phosphonic acid level in plasma at 50 mg/kg, iv measured after 24 hrs by LC-MS/MS; type: ADME, organism-based; conditions: in vivo; in short: as §1
[12] = target: Protein cereblon/Signal transducer and activator of transcription 5A (Homo sapiens) (UniProt P42229+Q96SW2); assay: Protac activity at CRBN/STAT5 in human SU-DHL-1 cells […] at 0.25 to 100 uM incubated for 4 hrs by Western blot analysis; type: cell-based; conditions: dose lower 0.25 µM
[13] = target: T3, Signal transducer and activator of transcription 4 (Homo sapiens) (UniProt Q14765); assay: Induction of STAT4 degradation in human SUP-M2 cells at 0.25 to 100 uM incubated for 14 hrs by Western blot analysis; type: cell-based; conditions: SUPM2, dose 0.25-100 µM
T3 sequence (whole entry): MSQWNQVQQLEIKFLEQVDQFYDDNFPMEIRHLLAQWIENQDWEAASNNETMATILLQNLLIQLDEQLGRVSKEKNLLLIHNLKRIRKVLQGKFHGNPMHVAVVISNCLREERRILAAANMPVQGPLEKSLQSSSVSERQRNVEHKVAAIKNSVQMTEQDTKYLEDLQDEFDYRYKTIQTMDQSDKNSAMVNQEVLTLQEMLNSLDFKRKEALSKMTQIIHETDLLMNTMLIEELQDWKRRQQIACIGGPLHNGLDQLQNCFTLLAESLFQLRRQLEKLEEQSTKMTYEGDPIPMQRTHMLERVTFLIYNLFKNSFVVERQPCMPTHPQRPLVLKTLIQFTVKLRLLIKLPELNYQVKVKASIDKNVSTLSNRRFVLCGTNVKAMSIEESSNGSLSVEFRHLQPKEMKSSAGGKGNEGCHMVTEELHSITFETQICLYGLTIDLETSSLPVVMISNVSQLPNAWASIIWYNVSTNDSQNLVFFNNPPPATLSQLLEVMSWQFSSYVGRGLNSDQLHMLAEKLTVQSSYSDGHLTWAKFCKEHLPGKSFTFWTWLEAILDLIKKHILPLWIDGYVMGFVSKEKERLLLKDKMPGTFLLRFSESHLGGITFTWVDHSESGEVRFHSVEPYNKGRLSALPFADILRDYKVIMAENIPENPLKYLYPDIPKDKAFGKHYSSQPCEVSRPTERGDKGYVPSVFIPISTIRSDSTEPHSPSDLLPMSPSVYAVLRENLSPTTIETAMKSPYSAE

T1 sequence (P40763 whole entry, the tested form may be a part): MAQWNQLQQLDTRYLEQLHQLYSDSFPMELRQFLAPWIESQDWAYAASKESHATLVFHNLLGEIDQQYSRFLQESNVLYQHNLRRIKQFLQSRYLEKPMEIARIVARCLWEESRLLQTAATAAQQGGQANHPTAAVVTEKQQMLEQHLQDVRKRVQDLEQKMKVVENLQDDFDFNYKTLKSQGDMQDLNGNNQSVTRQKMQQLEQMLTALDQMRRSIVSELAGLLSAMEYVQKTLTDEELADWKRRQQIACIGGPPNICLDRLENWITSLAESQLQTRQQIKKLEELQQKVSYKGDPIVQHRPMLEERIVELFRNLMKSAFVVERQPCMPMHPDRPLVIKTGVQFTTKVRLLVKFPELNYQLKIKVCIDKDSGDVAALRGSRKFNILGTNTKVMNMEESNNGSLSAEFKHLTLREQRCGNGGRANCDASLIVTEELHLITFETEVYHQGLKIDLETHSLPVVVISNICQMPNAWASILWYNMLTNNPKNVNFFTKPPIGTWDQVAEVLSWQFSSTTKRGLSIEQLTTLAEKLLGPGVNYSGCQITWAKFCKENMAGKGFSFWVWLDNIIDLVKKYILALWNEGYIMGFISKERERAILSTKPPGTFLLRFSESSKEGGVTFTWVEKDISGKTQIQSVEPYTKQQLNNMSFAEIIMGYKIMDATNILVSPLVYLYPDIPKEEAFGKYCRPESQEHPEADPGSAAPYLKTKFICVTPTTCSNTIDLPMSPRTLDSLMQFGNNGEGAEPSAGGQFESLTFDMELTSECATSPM
Sequence of Protein cereblon/Signal transducer and activator of transcription 5A (Homo sapiens) (P42229 whole entry, looked up): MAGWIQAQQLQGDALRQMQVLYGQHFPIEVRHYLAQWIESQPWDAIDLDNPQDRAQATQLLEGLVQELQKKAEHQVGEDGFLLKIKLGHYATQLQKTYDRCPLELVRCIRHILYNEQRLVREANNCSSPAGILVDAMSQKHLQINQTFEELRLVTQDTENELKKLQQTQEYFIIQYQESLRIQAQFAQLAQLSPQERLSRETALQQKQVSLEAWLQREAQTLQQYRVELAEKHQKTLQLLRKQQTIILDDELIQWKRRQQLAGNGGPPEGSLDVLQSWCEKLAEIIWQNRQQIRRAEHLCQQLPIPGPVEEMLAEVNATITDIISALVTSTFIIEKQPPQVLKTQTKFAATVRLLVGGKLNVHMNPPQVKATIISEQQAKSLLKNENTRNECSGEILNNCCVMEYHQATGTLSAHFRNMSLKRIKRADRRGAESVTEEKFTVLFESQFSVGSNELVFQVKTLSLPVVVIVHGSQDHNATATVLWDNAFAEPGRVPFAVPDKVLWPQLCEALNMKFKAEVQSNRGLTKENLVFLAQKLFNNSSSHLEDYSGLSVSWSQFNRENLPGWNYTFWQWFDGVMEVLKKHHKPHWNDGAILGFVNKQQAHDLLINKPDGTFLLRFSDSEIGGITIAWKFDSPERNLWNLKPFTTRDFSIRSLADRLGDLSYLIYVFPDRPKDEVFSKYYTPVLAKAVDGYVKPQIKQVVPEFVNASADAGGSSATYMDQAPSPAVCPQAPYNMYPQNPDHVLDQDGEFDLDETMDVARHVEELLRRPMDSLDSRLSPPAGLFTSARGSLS
Sequence of Protein cereblon/Signal transducer and activator of transcription 5A (Homo sapiens) (Q96SW2 whole entry, looked up): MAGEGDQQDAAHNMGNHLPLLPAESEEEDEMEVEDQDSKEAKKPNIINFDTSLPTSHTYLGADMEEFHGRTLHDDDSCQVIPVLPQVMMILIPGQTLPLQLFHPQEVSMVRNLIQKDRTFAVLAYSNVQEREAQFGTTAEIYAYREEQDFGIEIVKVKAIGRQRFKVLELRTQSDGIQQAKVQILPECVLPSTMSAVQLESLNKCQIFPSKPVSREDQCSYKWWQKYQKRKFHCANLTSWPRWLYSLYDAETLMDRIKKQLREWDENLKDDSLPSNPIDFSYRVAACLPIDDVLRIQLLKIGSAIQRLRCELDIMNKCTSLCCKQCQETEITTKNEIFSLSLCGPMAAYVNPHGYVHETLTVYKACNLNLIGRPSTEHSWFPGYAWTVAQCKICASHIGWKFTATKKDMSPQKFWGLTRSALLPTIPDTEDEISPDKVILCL

Row | Structure (SMILES) | concentration at 24 h [1] [ng/mL] | concentration at 1 h [2] [ng/mL] | concentration at 6 h [3] [ng/mL] | Kd [4] [nM] | concentration at 6 h [5] [ng/g] | Activity [6] | concentration at 1 h [7] [ng/g] | Drug metabolism [8] [%] | concentration at 24 h [9] [ng/g] | Ki [10] [nM] | Drug uptake [11] [ng/mL] | Activity [12] | Activity [13]
1 | NC(=O)CC[C@H](NC(=O)[C@@H]1CC[C@@H]2CCN(C(=O)CCCCCC#Cc3cccc4c3CN(C3CCC(=O)NC3=O)C4=O)C[C@H](NC(=O)c3cc4cc(C(=O)P(=O)(O)O)ccc4[nH]3)C(=O)N21)C(=O)NC(c1ccccc1)c1ccccc1 (some centres undefined) | 1360 | 85500 | 49200 | 28 | 4780 | inactive | 16200 | < 10 | 1800 | 5.1 | – | – | –
2 | NC(=O)CC[C@H](NC(=O)[C@@H]1CC[C@@H]2CCN(C(=O)CCCCCC#Cc3cccc4c3CN(C3CCC(=O)NC3=O)C4=O)C[C@H](NC(=O)c3cc4cc(C(F)(F)P(=O)(O)O)ccc4[nH]3)C(=O)N21)C(=O)NC(c1ccccc1)c1ccccc1 (some centres undefined) | 58 | 103000 | 1300 | – | 580 | – | 7720 | 10 | 275 | 11.7 | 305 | inactive | –
3 | CC(=O)N1CC[C@H]2CC[C@@H](C(=O)N[C@@H](CCC(N)=O)C(=O)NC(c3ccccc3)c3ccccc3)N2C(=O)[C@@H](NC(=O)c2cc3cc(C(F)(F)P(=O)(O)O)ccc3[nH]2)C1 | – | – | – | – | – | inactive | – | – | – | – | – | – | inactive
4 | CC(=O)N1CC[C@H]2CC[C@@H](C(=O)N[C@@H](CCC(N)=O)C(=O)NC(c3ccccc3)c3ccccc3)N2C(=O)[C@@H](NC(=O)c2cc3cc(C(=O)P(=O)(O)O)ccc3[nH]2)C1 | – | – | – | – | – | inactive | – | – | – | – | – | – | inactive
